Measurements from ChEMBL document CHEMBL4828745, “Discovery and Structure-Activity Relationships of Quinazolinone-2-carboxamide Derivatives as Novel Orally Efficacious Antimalarials” (J Med Chem, 2021).

Assays:
[1] = target: Matrix metalloproteinase-14 (Homo sapiens) (UniProt P50281); test: Inhibition of human MMP14 assessed as fluorescence intensity using Mca-Pro-Leu-Ala-Cys(p-OmeBz)-Trp-Ala-Arg(Dpa)-NH2 as substrate at 10 uM incubated for 60 mins relative to control
[2] = target: T1, Interstitial collagenase (Homo sapiens) (UniProt P03956); test: Inhibition of human MMP1 assessed as fluorescence intensity using DNP-Pro-Cha-Gly-Cys(Me)-His-Ala-Lys(n-Me-Abz)-NH2 as substrate at 10 uM incubated for 20 mins relative to control
T1 sequence (whole entry): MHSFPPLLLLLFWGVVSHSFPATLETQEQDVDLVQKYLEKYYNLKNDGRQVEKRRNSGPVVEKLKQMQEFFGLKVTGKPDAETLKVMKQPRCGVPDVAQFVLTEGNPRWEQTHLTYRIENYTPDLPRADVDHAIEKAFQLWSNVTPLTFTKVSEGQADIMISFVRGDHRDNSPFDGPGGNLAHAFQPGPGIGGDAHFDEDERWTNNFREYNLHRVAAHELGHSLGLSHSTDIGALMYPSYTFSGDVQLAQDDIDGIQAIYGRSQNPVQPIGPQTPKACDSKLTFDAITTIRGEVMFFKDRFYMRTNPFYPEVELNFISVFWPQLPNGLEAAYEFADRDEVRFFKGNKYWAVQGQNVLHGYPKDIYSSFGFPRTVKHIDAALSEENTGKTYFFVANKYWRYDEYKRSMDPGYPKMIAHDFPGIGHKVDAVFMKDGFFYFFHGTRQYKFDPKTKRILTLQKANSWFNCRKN

[3] = AUC (0 to infinity) in Sprague-Dawley rat at 1 mg/kg, iv by LC-MS analysis; format: ADME, organism-based; parameters: route intravenous, time infinity, dose 1 mg/kg; conditions: in vivo
In short: (§1)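 Male Sprague Dawley rats (n = 3) dosed IV at 1 mg/kg with the Na·4H2O salt in 50% DMA/50% PEG400. Plasma concentration–time profiles were obtained, and non-compartmental parameters are given as mean ± SD.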

[4] = Cmax in Sprague-Dawley rat at 5.6 mg/kg, po by LC-MS analysis; format: ADME, organism-based; parameters: route oral, dose 5.6 mg/kg; conditions: in vivo
In short: (§2)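 Male Sprague Dawley rats (n = 3) dosed orally at 5.6 mg/kg with the Na·4H2O salt suspended in 0.5% methyl cellulose in water. Plasma was sampled over time. Bioavailability was taken relative to the 1 mg/kg IV arm.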

[5] = Clearance in Swiss outbred mouse blood at 0.95 mg/kg, iv by LC-MS analysis; format: ADME, organism-based
[6] = Half life in Sprague-Dawley rat at 1 mg/kg, iv by LC-MS analysis; format: ADME, organism-based; conditions: in vivo; in short: as §1
[7] = Tmax in Sprague-Dawley rat at 5.6 mg/kg, po by LC-MS analysis; format: ADME, organism-based; conditions: in vivo; in short: as §2
[8] = Half life in Sprague-Dawley rat at 5.6 mg/kg, po by LC-MS analysis; format: ADME, organism-based; conditions: in vivo; in short: as §2
[9] = Plasma clearance in Swiss outbred mouse at 0.95 mg/kg, iv by LC-MS analysis; format: ADME, organism-based
[10] = Oral bioavailability in Sprague-Dawley rat at 5.6 mg/kg by LC-MS analysis; format: ADME, organism-based; conditions: in vivo; in short: as §2
[11] = AUC (0 to infinity) in Sprague-Dawley rat at 5.6 mg/kg, po by LC-MS analysis; format: ADME, organism-based; parameters: time infinity, route oral, dose 5.6 mg/kg; conditions: in vivo; in short: as §2
[12] = Volume of distribution at steady state in Sprague-Dawley rat plasma at 1 mg/kg, iv by LC-MS analysis; format: ADME, organism-based; conditions: read-out: Vdss; in short: as §1
[13] = AUC (0 to infinity) in Swiss outbred mouse at 0.95 mg/kg, iv by LC-MS analysis; format: ADME, organism-based; parameters: route intravenous, time infinity, dose 0.95 mg/kg; conditions: in vivo
[14] = Plasma clearance in Sprague-Dawley rat at 1 mg/kg, iv by LC-MS analysis; format: ADME, organism-based; in short: as §1

Compound | inhibition [1] | inhibition [2] | AUC(0-inf) [3] | Cmax [4] | clearance [5] | half-life [6] | Tmax [7] | half-life [8] | clearance [9] | bioavailability [10] | AUC(0-inf) [11] | Vd [12] | AUC(0-inf) [13] | clearance [14]
CCc1cccc(CNC(=O)c2nc3cccc(COCc4ccc(C(=O)O)cc4)c3c(=O)[nH]2)c1 | 10.8% | 11.3% | – | – | – | – | – | – | – | – | – | – | – | –
CCc1cccc(CNC(=O)c2nc3cccc(COCc4ccc(C(=O)[O-])cc4)c3c(=O)[nH]2)c1.O.O.O.O.[Na+] | – | – | 3.7 µM·h | 1700 nM | 57 mL/min/kg | 318 min | 30 min | 192 min | 31 mL/min/kg | 34% | 6.9 µM·h | 0.88 L/kg | 1.1 µM·h | 9.5 mL/min/kg
